Source: ChEMBL document CHEMBL1148788 (J Med Chem, 2007)
Where “and” joins values, the source holds several entries; their conditions need not be identical. Equal entries are not always repeated. Calls of active or inactive are those of the source. The calls are words filed in the database; no cut-off is given here.

Key:
[1] = target: T1, Glycine receptor subunit alpha-1 (Homo sapiens, UniProt P23415); test: Antagonist activity at human glycine alpha-1 receptor in HEK293 cells by FMP assay; assay type: functional, cell-based
T1 sequence (P23415 whole entry): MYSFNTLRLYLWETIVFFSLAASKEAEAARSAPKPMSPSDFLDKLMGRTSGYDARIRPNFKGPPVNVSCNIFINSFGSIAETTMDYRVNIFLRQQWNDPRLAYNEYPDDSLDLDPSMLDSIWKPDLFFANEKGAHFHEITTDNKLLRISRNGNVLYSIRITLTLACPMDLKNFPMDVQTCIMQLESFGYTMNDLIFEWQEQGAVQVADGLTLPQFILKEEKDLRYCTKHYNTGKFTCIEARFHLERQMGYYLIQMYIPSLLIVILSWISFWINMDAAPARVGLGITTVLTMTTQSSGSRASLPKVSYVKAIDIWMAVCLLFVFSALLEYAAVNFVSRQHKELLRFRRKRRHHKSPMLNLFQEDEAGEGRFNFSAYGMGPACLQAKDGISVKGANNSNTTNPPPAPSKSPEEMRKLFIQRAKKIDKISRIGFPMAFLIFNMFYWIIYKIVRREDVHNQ

[2] = target: T2, Neuronal acetylcholine receptor subunit alpha-7 (Homo sapiens, UniProt P36544); test: Antagonist activity at human alpha-7 nAChR in tsA201 cells coexpressed with Ric3 by FMP assay; assay type: functional, cell-based
Target sequence in this assay (P36544 whole entry): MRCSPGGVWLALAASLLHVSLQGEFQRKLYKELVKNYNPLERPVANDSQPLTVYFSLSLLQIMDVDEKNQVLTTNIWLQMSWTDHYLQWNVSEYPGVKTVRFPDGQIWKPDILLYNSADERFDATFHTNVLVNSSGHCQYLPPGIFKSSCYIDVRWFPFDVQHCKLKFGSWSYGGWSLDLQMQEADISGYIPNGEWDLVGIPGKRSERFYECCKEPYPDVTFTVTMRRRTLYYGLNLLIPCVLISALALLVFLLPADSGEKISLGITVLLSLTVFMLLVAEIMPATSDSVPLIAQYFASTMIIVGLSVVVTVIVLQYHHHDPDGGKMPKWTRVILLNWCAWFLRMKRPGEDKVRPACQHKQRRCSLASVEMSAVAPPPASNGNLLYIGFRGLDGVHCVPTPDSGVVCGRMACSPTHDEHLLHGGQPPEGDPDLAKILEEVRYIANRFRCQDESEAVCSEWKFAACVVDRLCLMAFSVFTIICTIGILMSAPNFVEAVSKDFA

[3] = target: T3, 5-hydroxytryptamine receptor 3A (Homo sapiens, UniProt P46098); test: Antagonist activity at human 5HT3A receptor expressed in HEK293 cells by FMP assay; assay type: functional, cell-based; conditions: read-out: IC50
T3 sequence (P46098 whole entry): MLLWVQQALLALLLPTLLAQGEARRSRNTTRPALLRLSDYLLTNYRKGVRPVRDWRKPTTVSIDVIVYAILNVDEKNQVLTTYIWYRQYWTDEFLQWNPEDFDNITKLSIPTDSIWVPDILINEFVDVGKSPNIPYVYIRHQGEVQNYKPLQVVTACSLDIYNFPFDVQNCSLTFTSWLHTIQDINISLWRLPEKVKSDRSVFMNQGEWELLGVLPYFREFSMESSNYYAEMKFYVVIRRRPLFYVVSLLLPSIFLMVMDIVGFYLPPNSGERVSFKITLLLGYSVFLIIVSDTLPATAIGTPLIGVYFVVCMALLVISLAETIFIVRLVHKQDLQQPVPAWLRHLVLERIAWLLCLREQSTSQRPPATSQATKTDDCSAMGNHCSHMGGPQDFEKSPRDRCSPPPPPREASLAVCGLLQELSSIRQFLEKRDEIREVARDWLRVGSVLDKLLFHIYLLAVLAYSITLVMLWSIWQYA

[4] = Antagonist activity at human alpha7nAChR Y93A mutant co-expressed with human Ric3 in tsA201 cells by FMP assay; assay type: functional, cell-based
[5] = Antagonist activity at human alpha-7 nAChR Y188A mutant coexpressed with human Ric3 in tsA201 cells by FMP assay; assay type: functional, cell-based
[6] = Displacement of [3H]methyllycaconitine from chimeric alpha-7nAChR K145R mutant /5HT3A receptor in tsA201 cells; assay type: cell-based, Homo sapiens
Procedure, shortened: (§1)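 tsA-201 cells transiently transfected with 4 µg WT or mutant α7/5-HT3A chimera and assayed 2 days later. Membranes washed twice at 50000g in 50 mM Tris-HCl pH 7.2. Incubated with 0.5 nM [3H]MLA and compound for 2.5 h at room temperature with shaking; nonspecific binding with 5 mM (S)-nicotine. PEI-soaked GF/C filtration, scintillation counting. Ki derived; duplicate, 3–7 experiments.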

[7] = target: Neuronal acetylcholine receptor; alpha4/beta4 (Rattus norvegicus, UniProt P09483+P12392); test: Displacement of [3H]epibatidine from recombinant rat alpha-4-beta-4 nAChr in HEK293 cell line; assay type: cell-based
Neuronal acetylcholine receptor; alpha4/beta4, sequence (P09483 whole entry): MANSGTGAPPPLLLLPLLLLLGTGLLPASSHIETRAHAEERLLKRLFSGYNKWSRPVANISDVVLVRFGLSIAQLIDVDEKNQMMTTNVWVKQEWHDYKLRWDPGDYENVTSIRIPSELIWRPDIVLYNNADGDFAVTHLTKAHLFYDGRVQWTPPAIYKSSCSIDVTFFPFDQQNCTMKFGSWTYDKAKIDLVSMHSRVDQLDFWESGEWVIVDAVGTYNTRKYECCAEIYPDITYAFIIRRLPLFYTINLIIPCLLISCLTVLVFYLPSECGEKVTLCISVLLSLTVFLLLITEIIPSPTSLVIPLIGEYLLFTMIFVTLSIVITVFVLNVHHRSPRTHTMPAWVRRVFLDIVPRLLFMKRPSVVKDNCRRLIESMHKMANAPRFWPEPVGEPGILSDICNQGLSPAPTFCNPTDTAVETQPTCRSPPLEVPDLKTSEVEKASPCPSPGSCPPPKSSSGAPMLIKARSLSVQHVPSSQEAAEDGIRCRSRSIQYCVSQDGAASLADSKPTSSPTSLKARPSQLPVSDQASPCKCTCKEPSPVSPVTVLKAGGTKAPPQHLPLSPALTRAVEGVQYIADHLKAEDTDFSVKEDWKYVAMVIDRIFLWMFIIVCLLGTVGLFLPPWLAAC
Neuronal acetylcholine receptor; alpha4/beta4, sequence (P12392 whole entry): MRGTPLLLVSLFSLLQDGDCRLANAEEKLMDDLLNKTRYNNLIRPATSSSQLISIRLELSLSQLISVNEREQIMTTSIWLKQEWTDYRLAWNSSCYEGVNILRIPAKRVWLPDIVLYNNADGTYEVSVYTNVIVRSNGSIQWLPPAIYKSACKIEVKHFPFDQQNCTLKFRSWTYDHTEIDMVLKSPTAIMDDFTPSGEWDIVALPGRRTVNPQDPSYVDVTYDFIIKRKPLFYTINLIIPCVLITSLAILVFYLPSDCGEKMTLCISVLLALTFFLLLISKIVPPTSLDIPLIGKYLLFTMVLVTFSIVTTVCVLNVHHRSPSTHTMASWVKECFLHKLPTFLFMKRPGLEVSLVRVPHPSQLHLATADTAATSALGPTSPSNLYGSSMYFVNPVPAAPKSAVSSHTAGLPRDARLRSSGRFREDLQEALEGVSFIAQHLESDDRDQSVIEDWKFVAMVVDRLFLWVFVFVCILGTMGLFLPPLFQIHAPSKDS

[8] = target: T4, Neuronal acetylcholine receptor; alpha3/beta4 (Rattus norvegicus, UniProt P04757+P12392); test: Antagonist activity at rat alpha3beta4 nAChR expressed in HEK293 cells by FMP assay; assay type: functional, cell-based, Homo sapiens; conditions: read-out: IC50
T4 sequence (P04757 whole entry): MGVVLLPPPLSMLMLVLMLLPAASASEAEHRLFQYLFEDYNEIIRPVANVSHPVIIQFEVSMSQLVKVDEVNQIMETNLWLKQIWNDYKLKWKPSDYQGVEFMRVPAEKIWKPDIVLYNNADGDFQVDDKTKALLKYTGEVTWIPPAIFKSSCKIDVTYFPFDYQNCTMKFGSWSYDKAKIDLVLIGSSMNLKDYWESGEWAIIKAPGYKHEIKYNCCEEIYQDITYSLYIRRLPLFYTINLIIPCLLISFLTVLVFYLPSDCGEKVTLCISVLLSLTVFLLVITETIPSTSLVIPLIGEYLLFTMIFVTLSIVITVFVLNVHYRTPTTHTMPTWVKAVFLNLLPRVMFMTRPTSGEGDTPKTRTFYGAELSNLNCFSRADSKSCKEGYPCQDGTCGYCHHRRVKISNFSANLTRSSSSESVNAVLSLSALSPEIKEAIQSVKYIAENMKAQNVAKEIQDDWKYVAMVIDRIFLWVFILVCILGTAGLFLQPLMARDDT
T4 sequence (P12392 whole entry): as the sequence (P12392 whole entry) above

[9] = Displacement of [3H]methyllycaconitine from chimeric alpha-7nAChR S150A mutant/5HT3A receptor in tsA201 cells; assay type: cell-based, Homo sapiens; procedure, shortened: as §1
tsA201 [10] = test: Displacement of [3H]methyllycaconitine from chimeric alpha-7nAChR Y188A mutant/5-HT3A receptor in tsA201 cells; assay type: cell-based; conditions: Homo sapiens; procedure, shortened: as §1
[11] = Displacement of [3H]methyllycaconitine from chimeric alpha-7nAChR Y168A mutant/5HT3A receptor in tsA201 cells; assay type: cell-based, Homo sapiens; procedure, shortened: as §1
tsA201 [12] = test: Displacement of [3H]methyllycaconitine from chimeric alpha-7nAChR Y93A mutant/5HT3A receptor in tsA201 cells; assay type: cell-based; conditions: Homo sapiens; procedure, shortened: as §1
cells = assay type: functional, cell-based; conditions: Homo sapiens, HEK293
[13] = Displacement of [3H]methyllycaconitine from chimeric alpha-7nAChR S148A mutant /5HT3A receptor in tsA201 cells; assay type: cell-based, Homo sapiens; procedure, shortened: as §1
tsA201 [14] = test: Displacement of [3H]methyllycaconitine from chimeric alpha-7nAChR W55A/Y195A mutant /5HT3A receptor in tsA201 cells; assay type: cell-based; conditions: Homo sapiens; procedure, shortened: as §1
[15] = Displacement of [3H]methyllycaconitine from chimeric alpha7nAChR W55Y mutant/5HT3A receptor in tsA201 cells; assay type: cell-based, Homo sapiens; procedure, shortened: as §1
[16] = target: T2, Neuronal acetylcholine receptor subunit alpha-7
Target sequence in this assay (P36544 whole entry): as the sequence (P36544 whole entry) above

[17] = Displacement of [3H]methyllycaconitine from chimeric alpha7nAChR K145A mutant/5HT3A receptor in tsA201 cells; assay type: cell-based, Homo sapiens; procedure, shortened: as §1
tsA201 [18] = test: Displacement of [3H]methyllycaconitine from chimeric alpha-7nAChR W149A mutant/5HT3A receptor in tsA201 cells; assay type: cell-based; conditions: Homo sapiens; procedure, shortened: as §1
[19] = Antagonist activity at human alpha7 nAChR W149Y mutant co-expressed with human Ric3 in tsA201 cells by FMP assay; assay type: functional, cell-based
[20] = target: Neuronal acetylcholine receptor; alpha4/beta2 (Rattus norvegicus, UniProt P09483+P12390); test: Displacement of [3H]epibatidine from rat recombinant alpha-4-beta-2 nAChR in HEK293 cell line; assay type: cell-based
Neuronal acetylcholine receptor; alpha4/beta2, sequence (P09483 whole entry): as the sequence (P09483 whole entry) above
Neuronal acetylcholine receptor; alpha4/beta2, sequence (P12390 whole entry): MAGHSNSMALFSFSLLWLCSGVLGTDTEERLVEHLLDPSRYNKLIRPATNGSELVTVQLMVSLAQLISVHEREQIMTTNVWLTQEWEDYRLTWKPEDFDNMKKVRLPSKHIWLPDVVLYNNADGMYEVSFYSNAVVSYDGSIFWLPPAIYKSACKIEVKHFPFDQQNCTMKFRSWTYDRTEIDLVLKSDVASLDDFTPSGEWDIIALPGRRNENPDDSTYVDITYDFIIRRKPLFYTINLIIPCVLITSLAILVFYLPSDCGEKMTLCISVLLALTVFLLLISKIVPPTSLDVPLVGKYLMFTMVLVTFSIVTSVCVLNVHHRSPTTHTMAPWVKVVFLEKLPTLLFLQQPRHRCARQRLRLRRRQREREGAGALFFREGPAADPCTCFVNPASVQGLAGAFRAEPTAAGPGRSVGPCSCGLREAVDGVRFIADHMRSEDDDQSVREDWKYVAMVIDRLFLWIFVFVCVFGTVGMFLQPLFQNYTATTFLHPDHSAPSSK

[21] = target: T2, Neuronal acetylcholine receptor subunit alpha-7; test: Displacement of [3H]methyllycaconitine from alpha7 nAChR in tsA201 cells co-expressed with Ric3; assay type: cell-based
Target sequence in this assay (P36544 whole entry): as the sequence (P36544 whole entry) above

[22] = target: T4, Neuronal acetylcholine receptor; alpha3/beta4; test: Displacement of [3H]epibatidine from recombinant rat alpha-3-beta-4 nAChr in HEK293 cell line; assay type: cell-based
[23] = Displacement of [3H]methyllycaconitine from chimeric alpha7nAChR R79A mutant/5HT3A receptor R79A mutant in tsA201 cells; assay type: cell-based, Homo sapiens; procedure, shortened: as §1
tsA201 [24] = test: Displacement of [3H]methyllycaconitine from chimeric alpha-7nAChR W149Y mutant/5HT3A receptor W149Y mutant in tsA201 cells; assay type: cell-based; conditions: Homo sapiens; procedure, shortened: as §1
[25] = target: T2, Neuronal acetylcholine receptor subunit alpha-7; test: Displacement of [3H]methyllycaconitine from chimeric alpha7nAChR/5HT3A in tsA201 cells; assay type: cell-based
Target sequence in this assay (P36544 23-502 limits assumed): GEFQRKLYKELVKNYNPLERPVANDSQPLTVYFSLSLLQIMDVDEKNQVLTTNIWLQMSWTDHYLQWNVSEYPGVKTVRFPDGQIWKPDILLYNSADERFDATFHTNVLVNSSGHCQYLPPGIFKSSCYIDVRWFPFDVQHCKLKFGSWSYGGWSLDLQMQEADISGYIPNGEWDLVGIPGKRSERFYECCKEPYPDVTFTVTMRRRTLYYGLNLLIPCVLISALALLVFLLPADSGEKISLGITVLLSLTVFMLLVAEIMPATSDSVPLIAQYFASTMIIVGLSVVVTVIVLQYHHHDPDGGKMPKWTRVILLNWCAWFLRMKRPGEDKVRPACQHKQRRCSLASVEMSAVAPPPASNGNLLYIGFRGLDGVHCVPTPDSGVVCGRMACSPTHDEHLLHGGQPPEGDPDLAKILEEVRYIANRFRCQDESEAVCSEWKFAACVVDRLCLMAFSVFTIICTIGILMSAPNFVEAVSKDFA

[26] = Antagonist activity at human alpha-7 nAChR Y195A mutant coexpressed with human Ric3 in tsA201 cells by FMP assay; assay type: functional, cell-based
[27] = Displacement of [3H]methyllycaconitine from chimeric alpha-7nAChR D197A mutant/5HT3A receptor in tsA201 cells; assay type: cell-based, Homo sapiens; procedure, shortened: as §1
[28] = Displacement of [3H]methyllycaconitine from chimeric alpha-7nAChR Y195F mutant/5HT3A receptor in tsA201 cells; assay type: cell-based, Homo sapiens; procedure, shortened: as §1
[29] = target: T2, Neuronal acetylcholine receptor subunit alpha-7; test: Displacement of [3H]methyllycaconitine from human alpha-7 in tsA201 cells coexpressed with 5HT3A receptor; assay type: cell-based
Target sequence in this assay (P36544 whole entry): as the sequence (P36544 whole entry) above

[30] = Displacement of [3H]methyllycaconitine from chimeric alpha-7nAChR N107A mutant/5HT3A receptor in tsA201 cells; assay type: cell-based, Homo sapiens; procedure, shortened: as §1
[31] = Displacement of [3H]methyllycaconitine from chimeric alpha-7nAChR W55A mutant /5HT3A receptor in tsA201 cells; assay type: cell-based, Homo sapiens; procedure, shortened: as §1
[32] = Displacement of [3H]methyllycaconitine from chimeric alpha7nAChR Y195A mutant/5HT3A receptor in tsA201 cells; assay type: cell-based, Homo sapiens; procedure, shortened: as §1
[33] = target: T3, 5-hydroxytryptamine receptor 3A; test: Displacement of [3H]GR65630 from human 5HT3A receptor in HEK293 cells; assay type: cell-based

C1=CC([N+]23CC[C@@H]4[C@@H]5[C@@H]6[C@@H](OCC=C(C2)[C@@H]6C[C@@H]43)N2c3ccccc3[C@@]34CC[N+]6(C7C=CCCC7)CC7=CCO[C@H]([C@@H]([C@H]23)[C@H]7C[C@@H]46)N5c2ccccc2)CCC1.[Br-].[Br-] (stereo partly drawn)
IC50 [1]: > 100000 nM
pIC50 ([1]; hek293): < 4
IC50 ([2]; read-out: IC50): 3000 nM
IC50 ([2]; read-out: pIC50 (converted)): 3020 nM
IC50 [3]: 4400 nM
IC50 ([4]; read-out: IC50): 3700 nM
IC50 ([4]; read-out: pIC50 (converted)): 3720 nM
IC50 ([5]; read-out: IC50): 5300 nM
IC50 ([5]; read-out: pIC50 (converted)): 5130 nM
Ki [6]: 660 nM
pKi [6]: 6.18
Ki [7]: > 100000 nM
pKi ([7]; hek293): < 4
IC50 [8]: 30000 nM
Ki [9]: 550 nM
pKi [9]: 6.26
Activity (tsA201 [10]): inactive
Ki [11]: 1100 nM
pKi [11]: 5.96
Activity (tsA201 [12]): inactive
IC50 (cells; read-out: IC50): > 100000 nM
IC50 (cells; read-out: pIC50 (converted)): > 100000 nM
Ki [13]: 400 nM
pKi [13]: 6.4
Activity (tsA201 [14]): inactive
Ki [15]: 560 nM
pKi [15]: 6.25
IC50 [16]: 3000 nM and 2950 nM
Ki [17]: 320 nM
pKi [17]: 6.5
Activity (tsA201 [18]): inactive
IC50 ([19]; read-out: IC50): 2900 nM
IC50 ([19]; read-out: pIC50 (converted)): 2880 nM
pKi ([20]; hek293): < 4
Ki ([20]; read-out: Ki): > 100000 nM
Ki ([21]; read-out: Ki): 590 nM
Ki ([21]; read-out: pKi (converted)): 631 nM
Ki [22]: 30000 nM
Ki [23]: 1300 nM
pKi [23]: 5.89
Activity (tsA201 [24]): inactive
Ki [25]: 840 nM
pKi [25]: 6.07
IC50 ([26]; read-out: IC50): 3300 nM
IC50 ([26]; read-out: pIC50 (converted)): 3310 nM
Ki [27]: 1500 nM
pKi [27]: 5.83
Ki [28]: 1300 nM
pKi [28]: 5.89
Ki ([29]; read-out: Ki): 720 nM
Ki ([29]; read-out: pKi (converted)): 794 nM
Ki [30]: 724 nM
pKi [30]: 6.14
Ki [31]: 1200 nM
pKi [31]: 5.93
Ki [32]: 4900 nM
pKi [32]: 5.31
Ki [33]: 2700 nM
